Published values from different studies.
Lines come from different studies, so protocols differ.
Target: Ribosomal protein S6 kinase beta-1 (RPS6KB1, Homo sapiens, UniProt P23443)

SMILES	assay	setting	quantity	value
CNCc1ccccc1-c1csc([C@@H](C)Nc2nc(C)nc3cc(OC)c(OC)cc23)c1	cell-free assay, competition with immobilised ligand	1 µM	remaining binding	86%
CN(C)C1CCN(CC#Cc2nn(C3CCCC3)c3nc(NCc4ccccc4)ncc23)C1 (stereo not shown)	enzyme activity, inhibitor, FRET	10 µM	inhibition	10%
N#Cc1ccc(Nc2ccc3[nH]c(=O)[nH]c3c2)c(Cl)c1	cell-free assay, competition with immobilised ligand	1 µM	remaining binding	100%
Cc1cc(NC(=O)c2cccc3cc(-c4cccc5[nH]nc(N)c45)ccc23)ccc1F	enzyme activity, inhibitor	0.1 µM	activity vs control	110%
CNc1cccc2cc(C(=O)Nc3ccc(C(=O)O)cc3)c(=O)[nH]c12	enzyme activity, inhibitor	10 µM	inhibition	9%
C[C@H](c1cccc(C#N)c1)n1cc(Cl)cc(C(N)=O)c1=N	cell-free assay, competition with immobilised ligand	1 µM	remaining binding	100%
CN(c1ncccc1CNc1nc(Nc2ccc3c(c2)CC(=O)N3)ncc1C(F)(F)F)S(C)(=O)=O	enzyme activity, inhibitor	1 µM	inhibition	26.4%
Cn1cncc1C1=CN(c2ncnc3[nH]cnc23)CCS1	enzyme activity, inhibitor, radiometric	50 nM	inhibition	14%
CN([C@@H]1CCc2c(CC(=O)O)c3ccccc3n2C1)S(=O)(=O)c1ccc(F)cc1	cell-free assay, competition with immobilised ligand	1 µM	remaining binding	100%
CCCS(=O)(=O)Nc1ccc(F)c(C(=O)c2c[nH]c3ncc(-c4ccc(Cl)cc4)cc23)c1F	enzyme activity, inhibitor	1 µM	inhibition	< 10%
COc1cc(-c2cn(C3CCc4c(F)cccc4N(CC(F)(F)F)C3=O)nn2)ccc1-n1cnc(C)c1 (stereo not shown)	cell-free assay, competition with immobilised ligand	1 µM	remaining binding	100%
CCN(CC)CCNC(=O)c1c(C)[nH]c(/C=C2\C(=O)Nc3ccc(F)cc32)c1C	enzyme activity, inhibitor	0.3 µM	inhibition	30%
Oc1cccc(-c2nc(N3CCOCC3)c3oc4ncccc4c3n2)c1	cell-free assay	0.5 µM	remaining signal	106%
Cc1ccc(NC(=O)c2ccc(C)c(C(F)(F)F)c2)cc1C#Cc1nn(C2CCC(O)CC2)c2ncnc(N)c12 (stereo not shown)	cell-free assay	10 µM	remaining signal	33%
Nc1ncnc2occ(-c3ccc(NC(=O)Nc4cc(C(F)(F)F)ccc4F)cc3)c12	cell-free assay, inhibitor	20 µM	remaining signal	0.1%
COc1ccc(COc2ccc(Cc3cnc(N)nc3N)cc2OC)cc1	cell-free assay	0.5 µM	remaining signal	89.5%
COc1cc2ncnc(Nc3ccc(Oc4ccccc4)c(C)c3C)c2cc1OC	enzyme activity, inhibitor	1 µM	inhibition	-3%
CSc1cccnc1N1CCN(Cc2nc3ccccc3[nH]2)CC1	cell-free assay, competition with immobilised ligand	1 µM	remaining binding	87%
O=C1Nc2ccc(Cl)cc2C1=Cc1cc(Cl)c(O)c(Cl)c1	cell-free assay	0.5 µM	remaining signal	91%
